The record followed here is PMC9727797 (Molecular Biology of the Cell, 2022).

Assay [1] addresses T1, KIF15-N420 (Homo sapiens, UniProt Q9NS87).
T1 sequence (Q9NS87 1-420 limits assumed): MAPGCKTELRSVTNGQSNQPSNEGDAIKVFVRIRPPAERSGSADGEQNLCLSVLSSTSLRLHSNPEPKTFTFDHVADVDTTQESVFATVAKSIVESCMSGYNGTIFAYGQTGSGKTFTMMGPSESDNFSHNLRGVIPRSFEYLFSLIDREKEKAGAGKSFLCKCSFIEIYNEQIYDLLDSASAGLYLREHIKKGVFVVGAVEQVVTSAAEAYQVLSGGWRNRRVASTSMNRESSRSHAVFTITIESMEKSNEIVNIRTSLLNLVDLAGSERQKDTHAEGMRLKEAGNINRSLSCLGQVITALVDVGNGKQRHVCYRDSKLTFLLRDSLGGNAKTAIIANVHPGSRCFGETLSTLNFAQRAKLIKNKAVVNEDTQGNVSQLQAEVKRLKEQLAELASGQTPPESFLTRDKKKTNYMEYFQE
The experiment in a line: ATP-dependent steady-state ATPase assay. The format is biochemical. The following applies: 30 μM compound, 3 μM microtubules, fit ± 95% confidence interval. In outline:
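KIF15-N420 ATPase measured by NADH-coupled assay, with absorbance at 340 nm followed over time at 25°C. Rates were divided by active motor concentration. ATP was varied, with microtubules held at 3 μM. Test compound was 30 μM, or an equal volume of DMSO. Michaelis-Menten fits were weighted by 1/SEM, with n = 5–7 per concentration. kcat and Km are reported as fit ± 95% confidence interval.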

Assay [2] concerns the target T2, KIF15-N700 (Homo sapiens, UniProt Q9NS87).
T2 sequence (Q9NS87 1-700 limits assumed): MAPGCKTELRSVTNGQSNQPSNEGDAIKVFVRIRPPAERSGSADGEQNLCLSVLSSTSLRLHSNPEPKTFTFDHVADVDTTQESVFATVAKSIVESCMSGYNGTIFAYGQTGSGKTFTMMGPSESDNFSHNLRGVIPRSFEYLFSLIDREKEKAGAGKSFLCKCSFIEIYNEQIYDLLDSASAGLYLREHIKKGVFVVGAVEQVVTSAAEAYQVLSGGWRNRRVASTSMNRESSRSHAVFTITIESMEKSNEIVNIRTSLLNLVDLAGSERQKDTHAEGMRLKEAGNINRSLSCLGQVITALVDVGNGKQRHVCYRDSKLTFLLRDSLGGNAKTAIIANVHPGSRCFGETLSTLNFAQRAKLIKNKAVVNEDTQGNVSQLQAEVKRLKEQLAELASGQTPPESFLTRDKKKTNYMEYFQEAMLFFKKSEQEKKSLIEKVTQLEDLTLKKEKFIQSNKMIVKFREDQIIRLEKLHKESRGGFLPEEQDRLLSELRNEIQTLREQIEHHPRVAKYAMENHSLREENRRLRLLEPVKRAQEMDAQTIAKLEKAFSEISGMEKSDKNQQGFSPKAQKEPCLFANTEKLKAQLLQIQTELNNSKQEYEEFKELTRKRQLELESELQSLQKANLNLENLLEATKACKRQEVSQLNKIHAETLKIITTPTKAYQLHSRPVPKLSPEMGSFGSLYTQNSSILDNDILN
Briefly: Microtubule gliding assay. The format is biochemical. The essentials: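 His6-KIF15-N700 was expressed in High Five insect cells, then purified by Ni-NTA and Superdex 200 gel filtration. Microtubule gliding was imaged every 5 s for 1 min at 100×. Velocity was taken as distance travelled in 1 min, from ≥15 microtubules at each of three slide locations (n ≥ 50 per slide). Concentration-response curves used eight concentrations from 10 nM up to 30 or 100 µM, in triplicate. Single-point derivative tests used 25 µM.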

The target in assay [3] is T3, HSET (Homo sapiens, UniProt Q9BW19).
T3 sequence (Q9BW19 1-673): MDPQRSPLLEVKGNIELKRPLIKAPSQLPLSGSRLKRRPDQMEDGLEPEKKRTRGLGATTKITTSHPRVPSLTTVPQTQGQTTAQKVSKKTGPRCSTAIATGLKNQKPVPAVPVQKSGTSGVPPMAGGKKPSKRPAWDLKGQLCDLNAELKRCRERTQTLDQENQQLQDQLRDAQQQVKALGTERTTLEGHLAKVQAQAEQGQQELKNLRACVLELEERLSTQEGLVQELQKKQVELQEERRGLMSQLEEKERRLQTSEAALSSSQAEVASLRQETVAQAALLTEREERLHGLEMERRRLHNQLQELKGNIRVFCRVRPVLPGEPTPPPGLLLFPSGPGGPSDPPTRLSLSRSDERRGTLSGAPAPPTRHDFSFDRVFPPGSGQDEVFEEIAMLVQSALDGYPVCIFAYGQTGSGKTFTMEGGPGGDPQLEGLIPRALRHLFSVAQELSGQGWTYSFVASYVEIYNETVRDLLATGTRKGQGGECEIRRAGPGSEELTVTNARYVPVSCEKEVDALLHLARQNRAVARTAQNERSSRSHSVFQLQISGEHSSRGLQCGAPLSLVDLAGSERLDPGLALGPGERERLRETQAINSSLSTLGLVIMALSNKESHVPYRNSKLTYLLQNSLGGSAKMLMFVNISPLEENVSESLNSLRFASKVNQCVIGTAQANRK
Briefly: Microtubule gliding assay, HSET. The format is biochemical. The following applies: 24 µM Munesib-1 or 100 µM Fift-IN. The essentials:
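Gliding assays with other motors used His6-Eg5, His6-EGFP-HSET or K560 (truncated kinesin-1), with test compound at 24 µM or 100 µM. Frames were captured every 5 s for 1 min at 100×. Velocity was the distance travelled in 1 min, from ≥15 microtubules at each of three locations (n ≥ 50 per slide).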

Assay [4] has as its system TP53–/– RPE-1 cells. Briefly: Preanaphase spindle morphology, RPE-1 cells. The format is cell-based, human. The note with it: increasing concentrations. The essentials:
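TP53–/– RPE-1 and KIRC-1 cells were grown in DMEM with 10% FBS, penicillin and streptomycin; KIRC-1 medium also contained 10 μM STLC. Cells on coverslips were treated overnight with increasing test-compound concentrations or DMSO. They were then methanol-fixed and stained for KIF15, tubulin and DNA. Preanaphase spindles were scored monopolar or bipolar, in triplicate with n = 100 per replicate (± SEM).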

Assay [5] deals with T1, KIF15-N420. The experiment in a line: Enzyme-coupled ATPase assay, concentration response. The format is biochemical. The following applies: 2 mM ATP, 5 μM microtubules. In outline:
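Concentration response used the same NADH-coupled KIF15-N420 reaction (A340, 25°C), with 2 mM ATP and 5 μM microtubules at every test-compound concentration. Eight compound concentrations were tested. Curves were built from repeated measurements plotted as mean ± SEM.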

Setting [6] is: 24 µM Munesib-1 or 100 µM Fift-IN.

The IC50 is the concentration needed to halve the response being measured. A higher IC50 goes with a need for much substance. Consider `COC(=O)c1ccc2c(c1)N(C)S(=O)(=O)c1cnc(SC)nc1-2` [Munesib-1, Methyl 6-methyl-2-(methylthio)-6H-benzo[c]pyrimido[4,5-e][1,2]thiazine-8-carboxylate 5,5-dioxide], for which the “kcat, ATP-dependent ATPase” value in assay [1] was determined as 2.6 ± 0.4 s^–1. In assay [2] (24 μM Munesib-1), the “gliding velocity after removal of compound (wash-out)” value was “nearly restored to baseline” and the “microtubule gliding on addition of compound (wash-in)” value is on record as “fully abrogated”. For the same molecule, in assay [2] (setting [6]), the “inhibition of microtubule gliding, KIF15” value was “robustly inhibited” and the “reversibility of inhibition (washout experiment)” value was “reversible inhibitor”. In assay [2] (25 µM, singlicate), the “% inhibition of KIF15 microtubule gliding activity” value was “completely eliminates”. This molecule registered an IC50 in assay [2] (IC50, microtubule gliding assay, KIF15-N700) of 400 nM. For the same molecule, the “fold stronger inhibitory action against KIF15 than Fift-IN” value in assay [2] (in vitro ATPase and microtubule gliding assays) is given as “roughly 10 fold”. In addition, the “inhibition of microtubule gliding, HSET” value in assay [3] is reported as “neither substantially inhibited”. In assay [4], the “effect on spindle morphology” value is recorded as “little effect on spindle morphology”. The molecule also displayed a 50% inhibitory concentration (IC50) in assay [5] of 2800 nM.
